The source of these data is ChEMBL document CHEMBL4699510, “Discovery of a series of ester-substituted NLRP3 inflammasome inhibitors” (Bioorg Med Chem Lett, 2020).

The target in data set [1] is NACHT, LRR and PYD domains-containing protein 3 (Homo sapiens, UniProt Q96P20). As to the kind of experiment: Inhibition of NLRP3 in human PBMC cells assessed as inhibition of LPS and ATP-induced IL-1beta production. Format: cell-based.
The nature of data set [2]: Effective permeability of compound by PAMPA. It is filed as ADME. Conditions: read-out: Peff. In general terms: In PAMPA a lipid-coated filter parts donor from acceptor wells.
A short description of data set [3]: Stability in human blood assessed as compound remaining measured after 1 hr. It is filed as ADME, tissue-based. The conditions noted are these: read-out: Stabilty. In short, it runs like this:
(§1)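 Compound incubated in whole blood (human or mouse) at 37° C for one hour; stability expressed as percentage of compound remaining.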

Data set [4] can be described thus: Stability in mouse blood assessed as compound remaining measured after 1 hr. Format: ADME, tissue-based. Conditions: read-out: Stabilty. An outline of the steps: as §1
Data set [5] in a line: Inhibition of TNFalpha production in human PBMC.
The nature of data set [6]: Inhibition of IL-6 production in human PBMC.

NACHT, LRR and PYD domains-containing protein 3, sequence (Q96P20 whole entry, the tested form may be a part): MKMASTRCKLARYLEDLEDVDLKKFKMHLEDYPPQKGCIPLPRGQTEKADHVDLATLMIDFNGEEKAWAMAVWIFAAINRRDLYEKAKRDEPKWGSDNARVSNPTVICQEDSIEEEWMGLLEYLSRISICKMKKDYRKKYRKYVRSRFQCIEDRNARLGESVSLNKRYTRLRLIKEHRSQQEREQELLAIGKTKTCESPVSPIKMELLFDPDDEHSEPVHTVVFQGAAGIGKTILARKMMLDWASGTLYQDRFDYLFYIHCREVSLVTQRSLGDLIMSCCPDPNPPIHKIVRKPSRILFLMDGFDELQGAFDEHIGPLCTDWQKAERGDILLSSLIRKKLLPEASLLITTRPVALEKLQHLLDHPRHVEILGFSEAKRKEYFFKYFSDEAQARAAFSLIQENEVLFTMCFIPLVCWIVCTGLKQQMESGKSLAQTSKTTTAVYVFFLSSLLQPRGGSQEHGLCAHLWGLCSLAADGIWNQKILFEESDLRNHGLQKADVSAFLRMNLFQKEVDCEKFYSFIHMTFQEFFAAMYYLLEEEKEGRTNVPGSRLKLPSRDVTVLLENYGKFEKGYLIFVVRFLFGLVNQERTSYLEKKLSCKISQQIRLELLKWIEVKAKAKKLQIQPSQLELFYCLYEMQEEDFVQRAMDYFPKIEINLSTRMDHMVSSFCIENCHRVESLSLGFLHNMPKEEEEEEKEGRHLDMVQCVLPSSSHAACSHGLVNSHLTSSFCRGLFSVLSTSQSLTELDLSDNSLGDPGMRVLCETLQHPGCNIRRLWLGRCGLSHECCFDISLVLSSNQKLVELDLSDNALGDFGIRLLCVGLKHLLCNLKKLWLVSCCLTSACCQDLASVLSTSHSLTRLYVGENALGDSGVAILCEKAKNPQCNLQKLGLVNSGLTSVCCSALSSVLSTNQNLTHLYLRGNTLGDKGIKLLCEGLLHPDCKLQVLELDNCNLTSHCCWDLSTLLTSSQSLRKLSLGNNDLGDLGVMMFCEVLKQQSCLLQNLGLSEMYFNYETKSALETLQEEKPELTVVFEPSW

Take `CC(C)(O)c1coc(S(=O)(=O)NC(=O)Nc2cccc3c2CCC3)c1`: the half-inhibitory concentration (IC50) (usually the concentration that inhibits the measured activity by half) in data set [1] is above 20 µM. Take `COC(=O)[C@@H](Cc1ccncc1)NC(=O)Nc1c2c(cc3c1CCC3)CCC2`: the IC50 in data set [1] was above 20 µM. Consider `COC(=O)C(C)(C)NC(=O)Nc1c2c(cc3c1CCC3)CCC2`, for which the IC50 in data set [1] is above 20 µM. Still for that read-out and setting: under `CCOC(=O)CNC(=O)Nc1c(C)cccc1C` stands above 20 µM; under `O=C(O)CNC(=O)Nc1c2c(cc3c1CCC3)CCC2`, above 20 µM. Still for that read-out and setting: under `O=C(CNS(=O)(=O)c1ccccc1)Nc1c2c(cc3c1CCC3)CCC2` stands above 20 µM.

As for `CCOC(=O)[C@@H](Cc1cnccn1)NC(=O)Nc1c2c(cc3c1CCC3)CCC2`, the Papp in data set [2] is 13.9 ×10⁻⁶ cm/s. Further, the figures for the remaining at 1 h in data set [3] and in data set [4] were 79.2% and 0%, respectively. For `CCOC(=O)CNC(=O)Nc1c2c(cc3c1CCC3)CCCC2`, the IC50 in data set [1] is above 20 µM. In the case of `CNC(=O)CNC(=O)Nc1c2c(cc3c1CCC3)CCC2`, the IC50 in data set [1] is above 20 µM.

In the case of `COC(=O)C(CCc1ccccc1)NC(=O)Nc1c2c(cc3c1CCC3)CCC2` (stereo not drawn), the IC50 in data set [1] was above 20 µM. For the compound `COC(=O)CC(=O)Nc1c2c(cc3c1CCC3)CCC2`, in data set [1], the IC50 was above 20 µM. Same read-out and setting: under `O=C(O)CC(=O)Nc1c2c(cc3c1CCC3)CCC2` stands above 20 µM; under `O=C(CS(=O)(=O)Nc1ccccc1)Nc1c2c(cc3c1CCC3)CCC2`, above 20 µM. As for `CC(C)(C)OC(=O)CNC(=O)Nc1c2c(cc3c1CCC3)CCC2`, in data set [1], the IC50 is above 20 µM. On the same count and under the same terms, to `Cc1nnc(CNC(=O)Nc2c3c(cc4c2CCC4)CCC3)o1` belongs above 20 µM; to `CCOC(=O)CNC(=O)NC12CC3CC(CC(C3)C1)C2`, above 20 µM; to `CC(C)(O)c1coc(S(=O)(=O)NC(=O)Nc2ccccc2)c1`, above 20 µM. Still for that read-out and setting: under `CN(C)C(=O)CNC(=O)Nc1c2c(cc3c1CCC3)CCC2` stands above 20 µM. In the case of `CCOC(=O)[C@@H](Cc1ncccn1)NC(=O)Nc1c2c(cc3c1CCC3)CCC2`, the results for the IC50 in data set [5] and in data set [6] were 2700 nM and 4.3 µM, respectively. The Papp in data set [2] came out at 8.2 ×10⁻⁶ cm/s. Further, the remaining at 1 h in data set [3] was determined as 92.4%; in data set [4] it was 0%. Take `Cc1nc(CNC(=O)Nc2c3c(cc4c2CCC4)CCC3)no1`: the IC50 in data set [1] is above 20 µM.

As to `CCOC(=O)CNC(=O)Nc1c2c(c(Cl)c3c1CCC3)CCC2`, the IC50 in data set [1] is above 20 µM. For `CC(C)(O)c1coc(S(=O)(=O)[N-]C(=O)Nc2c3c(cc4c2CCC4)CCC3)c1.[Na+]`, the figures for the IC50 in data set [5] and in data set [6] were above 40000 nM and above 40 µM, respectively. Also, the Papp in data set [2] was below 0.0003 ×10⁻⁶ cm/s. Regarding `COC(=O)CNC(=O)Nc1c(C(C)C)cccc1C(C)C`, in data set [1], the IC50 was above 20 µM.

In the case of `CCOC(=O)CNC(=O)NC(c1ccccc1)c1ccccc1`, in data set [1], the IC50 is above 20 µM. On the same count and under the same terms, to `CCOC(=O)CNC(=O)Nc1c2c(nc3c1CCC3)CCC2` belongs above 20 µM.
